Consider 12 molecules from ChEMBL document CHEMBL1153903, “Tethered thiazolidinone dimers as inhibitors of the bacterial type III secretion system” (Bioorg Med Chem Lett, 2009).

The structures appear in SMILES notation. pIC50: −log10 of the molar value.

The assay can be described thus: Inhibition of T3SS-dependent SipA secretion in Salmonella Typhimurium. Details: species or system Salmonella enterica subsp. enterica serovar Typhimurium. An outline of the steps:
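Salmonella typhimurium type III secretion read out as secretion of the substrate SipA into culture supernatants. Supernatant proteins TCA-precipitated, resolved by SDS-PAGE and Western blotted with anti-SipA antibody; IC50 derived from the reduction in secreted SipA.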
For `COc1cc(/C=C2\S/C(=N\c3ccccc3)N(CC(=O)Nc3ccccc3NC(=O)CN3C(=O)/C(=C/c4cc(OC)c(O)c(OC)c4)S/C3=N\c3ccccc3)C2=O)cc(OC)c1O`, the pIC50 is 4.66.
The result for `COc1cc(/C=C2\S/C(=N\c3ccccc3)N(CCNC(=O)C3CCCN3C(=O)CN3C(=O)/C(=C/c4cc(OC)c(O)c(OC)c4)S/C3=N\c3ccccc3)C2=O)cc(OC)c1O` (configuration not stated) reads 4.26; that for `COc1cc(/C=C2\S/C(=N\c3ccccc3)N(CCCCCCNC(=O)CCCN3C(=O)/C(=C/c4cc(OC)c(O)c(OC)c4)S/C3=N\c3ccccc3)C2=O)cc(OC)c1O`, 4.77; that for `COc1cc(/C=C2\S/C(=N\c3ccccc3)N(c3ccccc3)C2=O)cc(OC)c1O`, 4.08.
The result for `COc1cc(/C=C2\S/C(=N\c3ccccc3)N(CCCCCCNC(=O)CN3C(=O)/C(=C/c4cc(OC)c(O)c(OC)c4)S/C3=N\c3ccccc3)C2=O)cc(OC)c1O` reads 5.30; that for `COc1cc(/C=C2\S/C(=N\c3ccccc3)N(CCCNC(=O)CN3C(=O)/C(=C/c4cc(OC)c(O)c(OC)c4)S/C3=N\c3ccccc3)C2=O)cc(OC)c1O`, 4.32.
The result for `COc1cc(/C=C2\S/C(=N\c3ccccc3)N(CCN3CCN(CCN4C(=O)/C(=C/c5cc(OC)c(O)c(OC)c5)S/C4=N\c4ccccc4)CC3)C2=O)cc(OC)c1O` reads 4.36; that for `COc1cc(/C=C2\S/C(=N\c3ccccc3)N(CCCCCCNCCN3C(=O)/C(=C/c4cc(OC)c(O)c(OC)c4)S/C3=N\c3ccccc3)C2=O)cc(OC)c1O`, 4.19.
The molecule `COc1cc(/C=C2\S/C(=N\c3ccccc3)N(CCCCNC(=N)NCCN3C(=O)/C(=C/c4cc(OC)c(O)c(OC)c4)S/C3=N\c3ccccc3)C2=O)cc(OC)c1O` showed a pIC50 of 4.33.
The same measure for `COc1cc(/C=C2\S/C(=N\c3ccccc3)N(CCCNC(=O)[C@H](CCCNC(=N)N)NC(=O)CN3C(=O)/C(=C/c4cc(OC)c(O)c(OC)c4)S/C3=N\c3ccccc3)C2=O)cc(OC)c1O`: 4.32; for `COc1cc(/C=C2\S/C(=N\c3ccccc3)N(CC(=O)Nc3cccc(NC(=O)CN4C(=O)/C(=C/c5cc(OC)c(O)c(OC)c5)S/C4=N\c4ccccc4)c3)C2=O)cc(OC)c1O`: 4.10; for `COc1cc(/C=C2\S/C(=N\c3ccccc3)N(CCCNC(=O)[C@H](Cc3ccc(-c4ccccc4)cc3)NC(=O)[C@H](CCCN)N3C(=O)/C(=C/c4cc(OC)c(O)c(OC)c4)S/C3=N\c3ccccc3)C2=O)cc(OC)c1O`: 4.31.

The term pIC50 denotes the IC50 on a negative log10 scale, so that one unit is a factor of ten. High values mean a low IC50, low ones a high IC50.
